Data as given in PMC3727929 (Molecular Biology of the Cell, 2013).
Entries after “also recorded” stand apart in the source; their conditions may differ.

Key:
[1] = Solubility of Dyn2 constructs on concentration; assay type: physicochemical; details: buffer A, pH 6.8; WT 6.0 mg/ml, H58K 10.0 mg/ml, F76K/Y78E 6.0 mg/ml
Pac11-Myc = assay: Single-molecule Dyn1-Pac11 colocalization assay; assay type: binding, S. cerevisiae; details: pH 7.2, motors diluted as for motility assays (∼1 nM)
Procedure, shortened: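 Glass flow chamber from HNO3/NaOH-cleaned coverslip. Sequential steps: Cy5-labelled rabbit anti-Myc diluted 10,000× in 30 mM HEPES, 2 mM MgCl2, 1 mM EGTA, 0.5 mg/ml BSA (pH 7.2), 2 min; blocking buffer with 5 mg/ml BSA and 1 mg/ml β-casein, 5 min; TMR-HaloTag-labelled, TEV-released Dyn1 in blocking buffer, 5 min; second round of antibody, 5 min. Cy5–TMR spot colocalization scored.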

Dyn2 = Dyn2 (Saccharomyces cerevisiae, UniProt Q02647); assay: Western blot of Dyn2 copurifying with Dyn1; assay type: binding, S. cerevisiae; details: IgG affinity purification, anti-Dyn2 Western blot, Dyn1 normalized
Procedure, shortened: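 Dyn1 was IgG-bead purified from yeast lysate of WT, dyn2Δ and dyn2Δpac11Δ strains (lysis pH 7.4, 100 μM MgATP, beads 1 h at 4°C) and TEV-released at 16°C for 1 h. Dyn1 was quantified by Krypton-stained SDS–PAGE against BSA standards, then equal Dyn1 amounts were loaded. Blots used rabbit anti-Dyn2 (1:200), anti-Myc for Pac11 (1:2000) and Alexa Fluor 680 anti-rabbit secondary (1:5000).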

microtubules = details: full-length dynein, HaloTag-TMR labeled; ref Reck-Peterson et al., 2006; cited from earlier work
[2] = target: Dyn1 (S. cerevisiae cytoplasmic dynein heavy chain), full length, ZZ-TEV-GFP and HaloTag tagged (S. cerevisiae) (UniProt P36022); assay: single-molecule TIRF fluorescence intensity analysis
[3] = target: Dyn2 (S. cerevisiae dynein light chain), wild type, full length (S. cerevisiae, UniProt Q02647 1-92); assay: ITC

## Dyn2 H58K
[1]
  solubility during concentration step: remained soluble

## Dyn1 purified from dyn2Δ: TMR-labeled Dyn1 purified from VY263 with dyn2Δ
Pac11-Myc
  colocalization of Dyn1 with Pac11-Myc (in words): did not reveal any associated Pac11; also recorded: do not show significant TMR-Cy5 colocalization
Dyn2
  Dyn2 copurified with Dyn1: absence of Dyn2

## Dyn1 purified from dyn2Δpac11Δ
Pac11-Myc
  colocalization of Dyn1 with Pac11-Myc (in words): did not reveal any associated Pac11; also recorded: do not show significant TMR-Cy5 colocalization
Dyn2
  Dyn2 copurified with Dyn1: absence of Dyn2

## Dyn2 F76K/Y78E
[1]
  solubility during concentration step: remained soluble

## Dyn1: full-length dynein labeled at its C-terminus with the HaloTag and covalently bound to tetramethylrhodamine (TMR)
microtubules
  average run length: 1.7 μm

## Dyn1 (S. cerevisiae cytoplasmic dynein heavy chain), full length, ZZ-TEV-GFP and HaloTag tagged, P36022 1-4092
[2]
  stoichiometry N: 2

## ITYDKGIQTDQ [Pac11 peptide 2 (second Dyn2-binding site of Pac11, residues 75-85)]
[3]
  Kd: 620 nM
  dH: -5.17 ± 0.139 kcal/mol
  stoichiometry N: 1.05 ± 0.02 sites
